Assay results as given in ChEMBL document CHEMBL2062469, “1-(2-Mercaptobenzenesulfonyl)-3-hydroxyguanidines--novel potent antiproliferatives, synthesis and in vitro biological activity” (2012).

What was measured:
Format in all cases: functional
LOX IMVI = experiment: Cytostatic activity against human LOXIMVI cells
How it was run: (§1)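 NCI-60 human tumor cell line screen run by the US National Cancer Institute under the NIH Developmental Therapeutics Program protocol. A single-dose prescreen at 10 µM came first. Selected compounds then went into the 5-dose assay. Cytostatic activity is reported as GI50 (µM).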

Malme-3M = experiment: Cytostatic activity against human MALME-3M cells; how it was run: as §1
M14 = experiment: Cytostatic activity against human M14 cells; how it was run: as §1
MDA-MB-435 = experiment: Cytostatic activity against human MDA-MB-435 cells; how it was run: as §1
SK-MEL-2 = experiment: Cytostatic activity against human SK-MEL-2 cells; how it was run: as §1
SK-MEL-28 = experiment: Cytostatic activity against human SK-MEL-28 cells; how it was run: as §1
SK-MEL-5 = experiment: Cytostatic activity against human SK-MEL-5 cells; how it was run: as §1
UACC-257 = experiment: Cytostatic activity against human UACC257 cells
How it was run: (§2)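 Human tumour cell lines from the NCI-60 panel, tested at the US National Cancer Institute under the NIH Developmental Therapeutics Program protocol. A single-dose prescreen at 10 µM came first. Selected compounds then went to a 5-dose assay, which gave GI50 and TGI values in µM.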

UACC-62 = experiment: Cytostatic activity against human UACC62 cells; how it was run: as §2
IGROV-1 = experiment: Cytostatic activity against human IGROV1 cells; how it was run: as §1
OVCAR-3 = experiment: Cytostatic activity against human OVCAR3 cells; how it was run: as §1
OVCAR-4 = experiment: Cytostatic activity against human OVCAR4 cells; how it was run: as §1
OVCAR-5 = experiment: Cytostatic activity against human OVCAR5 cells; how it was run: as §1
OVCAR-8 = experiment: Cytostatic activity against human OVCAR8 cells; how it was run: as §1
NCI/ADR-RES = experiment: Cytostatic activity against human NCI-ADR-RES cells; how it was run: as §1
A498 = experiment: Cytostatic activity against human A498 cells; how it was run: as §1
ACHN = experiment: Cytostatic activity against human ACHN cells; how it was run: as §1
CAKI-1 = experiment: Cytostatic activity against human Caki1 cells; how it was run: as §1
RXF 393 = experiment: Cytostatic activity against human RXF393 cells; how it was run: as §1
SN12C = experiment: Cytostatic activity against human SN12C cells; how it was run: as §1
TK-10 = experiment: Cytostatic activity against human TK10 cells; how it was run: as §2
UO-31 = experiment: Cytostatic activity against human UO31 cells; how it was run: as §2
PC-3 = experiment: Cytostatic activity against human PC3 cells; how it was run: as §1
DU-145 = experiment: Cytostatic activity against human DU145 cells; how it was run: as §1
MCF7 = experiment: Cytostatic activity against human MCF7 cells; how it was run: as §1
MDA-MB-231 = experiment: Cytostatic activity against human MDA-MB-231/ATCC cells; how it was run: as §1
Hs-578T = experiment: Cytostatic activity against human Hs 578T cells; how it was run: as §1
T47D = experiment: Cytostatic activity against human T47D cells; how it was run: as §2
MDA-MB-468 = experiment: Cytostatic activity against human MDA-MB-468 cells; how it was run: as §1

## N=C(NO)NS(=O)(=O)c1cc(-c2nnc(-c3ccc(Cl)cc3)s2)c(Cl)cc1SCc1ccccc1
LOX IMVI
  GI50: 1680 nM
  TGI: 3470 nM
Malme-3M
  GI50: 1960 nM
  TGI: 4030 nM
M14
  GI50: 1680 nM
  TGI: 3200 nM
MDA-MB-435
  GI50: 2110 nM
  TGI: 4170 nM
SK-MEL-2
  GI50: 1750 nM
  TGI: 3500 nM
SK-MEL-28
  GI50: 1910 nM
  TGI: 3470 nM
SK-MEL-5
  GI50: 1580 nM
  TGI: 3050 nM
UACC-257
  GI50: 2100 nM
  TGI: 4050 nM
UACC-62
  GI50: 2020 nM
  TGI: 3760 nM
IGROV-1
  GI50: 2570 nM
  TGI: 5380 nM
OVCAR-3
  GI50: 1670 nM
  TGI: 3120 nM
OVCAR-4
  GI50: 1650 nM
  TGI: 4010 nM
OVCAR-5
  GI50: 1600 nM
  TGI: 3020 nM
OVCAR-8
  GI50: 2030 nM
  TGI: 4300 nM
NCI/ADR-RES
  GI50: 7390 nM
A498
  GI50: 1750 nM
  TGI: 5550 nM
ACHN
  GI50: 1710 nM
  TGI: 3150 nM
CAKI-1
  GI50: 2270 nM
  TGI: 4670 nM
RXF 393
  GI50: 1660 nM
  TGI: 3040 nM
SN12C
  GI50: 1670 nM
  TGI: 3200 nM
TK-10
  GI50: 1870 nM
  TGI: 3430 nM
UO-31
  GI50: 1990 nM
  TGI: 4680 nM
PC-3
  GI50: 1740 nM
  TGI: 3270 nM
DU-145
  GI50: 1730 nM
  TGI: 3100 nM
MCF7
  GI50: 1570 nM
  TGI: 3030 nM
MDA-MB-231
  GI50: 2070 nM
  TGI: 4790 nM
Hs-578T
  GI50: 2510 nM
  TGI: 7260 nM
T47D
  GI50: 2070 nM
  TGI: 4810 nM
MDA-MB-468
  GI50: 1520 nM
  TGI: 2850 nM
